# Rows were chosen to be rich in hits. Some 3.3% of all compounds tested hit in one or more screens of this group.
# DENV2 CPE rescue: inhibitors of DENV2 cytopathic effect. DENV2-infected cells, cytopathic effect rescue, plate reader. CPE inhibition, % at 9.99 µM. actives 1.7% (n = 350,000). AID 651640; in the data active = CPE inhibition above about 20%, passing the limit was not always enough; inconclusive = no clear call, values can overlap the other calls; tested in BHK-21 cells;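 note: 0% = median of neutral control wells and 100% = median of positive control wells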
# Statin myotox sup: suppressors of simvastatin-induced myotoxicity in C2C12 myotubes; ATP luminescence, 48 h; scaled: DMSO 0, geranylgeraniol control 100; AID 602340; rescue of ATP level, % at 7.49 µM; actives 0.78% (n = 330,000);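 active = mean ATP rescue above about 67%, or every replicate alone reaching that limit, limit read from the data, passing the limit was not always enough; inconclusive = no clear call, values can overlap the other calls; inactive = mean under the limit and some replicate under it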;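 note: myotubes were challenged with 10 µM simvastatin during compound exposure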
# E-sel inducer: induces E-selectin expression in human endothelial cells. P16581. HUVEC E-selectin immunofluorescence imaging; normalized: neutral wells 0, TNF-alpha wells 100. activation, % at 7.58 µM. AID 686992. actives 0.37% (n = 260,000);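 active = mean E-selectin-positive cell signal at least 10% of the positive control, reached in at least 60% of replicates, without over 20% cell loss; inconclusive = no rule given, readout overlaps actives, possibly toxicity-flagged; inactive = the rest, including those meeting only one limit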
# Target sequence (P16581 whole entry, looked up): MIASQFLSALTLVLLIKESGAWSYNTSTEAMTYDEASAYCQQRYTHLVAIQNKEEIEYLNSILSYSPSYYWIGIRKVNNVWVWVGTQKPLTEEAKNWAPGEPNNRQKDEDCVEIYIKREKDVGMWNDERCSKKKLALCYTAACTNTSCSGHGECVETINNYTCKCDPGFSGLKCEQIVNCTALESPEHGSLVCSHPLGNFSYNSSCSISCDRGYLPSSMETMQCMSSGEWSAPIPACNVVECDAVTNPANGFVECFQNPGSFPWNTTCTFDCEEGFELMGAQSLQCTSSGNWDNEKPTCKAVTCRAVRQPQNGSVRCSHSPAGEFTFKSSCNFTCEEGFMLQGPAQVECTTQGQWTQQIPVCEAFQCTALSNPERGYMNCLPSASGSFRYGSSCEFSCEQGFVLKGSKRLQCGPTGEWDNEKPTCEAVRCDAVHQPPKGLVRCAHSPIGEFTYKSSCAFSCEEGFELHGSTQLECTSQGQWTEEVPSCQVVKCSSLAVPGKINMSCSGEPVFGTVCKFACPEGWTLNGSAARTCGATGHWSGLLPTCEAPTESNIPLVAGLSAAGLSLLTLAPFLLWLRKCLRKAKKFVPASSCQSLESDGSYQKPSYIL
#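 Material: HUVEC primary endothelial cells; Amount: 3,000 cells per well; Dosing: single concentration; Medium: EGM-2 growth medium on 0.1% gelatin-coated wells; Read-out basis: percent E-selectin-positive cells; Signal: immunofluorescence imaging; Control set: TNF-alpha, DMSO.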
# FGF22 binding: shifts melting point of recombinant human FGF22 | actives 1.5% (n = 340,000) | activity (Tm shift, normalised), % at 9.99 µM | AID 651658 | recombinant FGF22 thermal shift, SYPRO orange fluorescence; percent of sucrose octasulfate shift, DMSO zero | Q9HCT0;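 active = mean Tm shift, scaled 0 neutral to 100 positive control, at about 1.3% or above, every replicate too, limit read from the data; inconclusive = no clear call, values can overlap the other calls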
# XiGFP reactiv: activators of X-chromosome reactivation in mouse fibroblasts. XiGFP mouse fibroblasts, % GFP-positive cells imaging, 3 d; cells co-treated with 5-aza-dC sensitizer; scaled so ellipticine positive control = 100%. activation, % at 7.58 µM. actives 0.055% (n = 360,000);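 active = mean normalized replicate activation at least 10% and every replicate at or above 10%; inconclusive = only one of the two criteria met; inactive = mean below 10% and not all replicates reach 10%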;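 note: 0% = median of on-plate neutral control wells and 100% = ellipticine 6 µM median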
#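 Assay system: SV40-immortalized XiGFP fibroblast cells, line 68-5-11; buffer or medium: DMEM plus 5-aza-dC sensitizer; compound: one concentration, pinned; timing: compounds 3 days, fix/stain 15 min at room temperature; benchmarks: positive control ellipticine, 6 µM final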
# PglD inh: inhibitors of Campylobacter jejuni PglD acetyltransferase | purified PglD enzyme, DTNB colorimetric CoA detection | inhibition, % at 12.5 µM | actives 0.098% (n = 360,000) | AID 602405; in the data active = inhibition above about 16%, passing the limit was not always enough; inconclusive = no clear call, values can overlap the other calls
# Starred values were filed as active, the others as inactive; ? = inconclusive; . = not tested or not shown; ! = a repeat was not active.
SMILES,DENV2 CPE rescue,Statin myotox sup,E-sel inducer,FGF22 binding,XiGFP reactiv,PglD inh
O=C(C[C@H]1CC[C@@H]2[C@H](COC[C@H](O)CN2C(=O)Nc2ccc(F)cc2)O1)NCCc1ccccc1,1.4,-9.1,0.1,-0.2,0.0,3.0
CCOC(=O)[C@]12CCC=C1N(CCC1=CCCCC1)C(=O)[C@H](CC(=O)NCCc1ccccc1OC)C2,16.2,.,180.4*,-0.2,0.0,.
Cc1cc(=O)[nH]c(SCC(=O)NC2CCCCC2)n1,-4.4,27.9,0.3,-0.1,0.1,5.5
COc1ccc(NC(=O)N(C)C[C@@H]2Oc3cc(C#CCN(C)C)ccc3S(=O)(=O)N([C@@H](C)CO)C[C@H]2C)cc1,-9.7,-36.1,0.4,-0.1,0.3,-0.6
C[C@H](CO)N1C[C@H](C)[C@@H](CN(C)S(=O)(=O)c2cccs2)Oc2ccc(NS(=O)(=O)c3ccc(Cl)cc3)cc2CC1=O,6.8,14.5,98.4*,-0.4,0.1,2.5
COc1ccc(S(=O)(=O)N(C)C[C@H]2OCCCC[C@@H](C)Oc3ccc(NS(C)(=O)=O)cc3C(=O)N([C@@H](C)CO)C[C@@H]2C)cc1,22.4*,.,0.3,-0.4,0.0,-0.8
O=C1C[C@@H](c2ccc(O)cc2)Oc2cc(O)cc(O)c21,102.8*,-1.3,-0.1,0.2,0.6,-3.2
COc1cc(C=O)ccc1OS(=O)(=O)c1ccc(NC(C)=O)cc1,1.2,.,.,1.9*,0.0,-2.9
O=S(=O)(NC(CO)Cc1ccccc1)c1ccc(Br)cc1F (configuration not stated),1.4,9.1,0.4,43.2*,0.1,-1.2
CCCNC(=O)N1[C@H](C#N)[C@H](c2ccc(-c3cccc(OC)c3)cc2)[C@H]1CO,58.4*,25.1,-0.2,-0.1,0.2,0.2
Cc1noc(C)c1S(=O)(=O)N(C)C[C@H]1OCCCC[C@@H](C)Oc2ccc(NC(=O)c3ccccc3)cc2C(=O)N([C@@H](C)CO)C[C@@H]1C,-1.5,.,1.7,-0.3,-0.4,-1.0
O=C(C[C@H]1C=C[C@@H](NS(=O)(=O)c2ccc(F)cc2)[C@@H](CO)O1)NCc1ccc(Cl)c(Cl)c1,2.9,-0.4,0.7,-0.2,0.3,2.4
CCOC(=O)C(=O)N/N=C(/c1ccccc1)c1ccc(OC)cc1,1.9,0.1,1.6,-0.2,-0.1,-4.9
Cc1ccc(S(=O)(=O)NCC[C@H]2CC[C@@H](NC(=O)c3cccc(F)c3)[C@@H](CO)O2)cc1,?,0.3,-1.7,0.2,-0.3,-0.7
C[C@H](CO)N1C[C@H](C)[C@H](CN(C)C(=O)Nc2ccccc2F)Oc2ncc(C#CCN(C)C)cc2C1=O,72.3*,.,0.1,0.2,1.1,.
OCCC1CN(Cc2cccn2-c2ccccn2)CCN1C1CCCCC1 (configuration not stated),10.0,.,.,43.6*,0.0,.
CCC(CC)C(=O)c1c[nH]c(C(=O)NCc2ccncc2)c1,2.1,1.2,-0.1,0.0,0.1,-4.2
C[C@@H]1CN([C@H](C)CO)S(=O)(=O)c2ccc(C3=CCCC3)cc2O[C@@H]1CN(C)Cc1cccc(C(=O)O)c1,3.1,-59.1,0.1,-0.2,-0.6,1.0
O=c1cc(-c2ccc([N+](=O)[O-])cc2)c2ccc(O)cc2o1,-5.9,2.4,0.1,44.7*,0.0,0.4
O=C(c1cc(C2CC2)on1)N1CCN(C(c2ccccc2)c2ccccc2)CC1,40.0*,-0.7,.,-0.4,0.8,0.7
CC(C)NC(=O)N(C)C[C@H]1Oc2ccc(NC(=O)Nc3ccccc3)cc2CC(=O)N([C@H](C)CO)C[C@@H]1C,-3.1,-0.9,.,-0.2,0.6,10.7
C=CCOC(=O)C(=O)/C=C/c1ccc2c(c1)Cc1ccccc1-2,37.0*!,1.5,0.1,0.1,0.3,0.0
O=C(C1=COCCO1)N(Cc1nnc(-c2ccc(Cl)cc2)o1)C1CC1,-12.5,.,.,-0.1,0.0,.
COCC(=O)N(C)C[C@H]1Oc2cc(-c3ccc(C)cc3)ccc2S(=O)(=O)N([C@H](C)CO)C[C@@H]1C,5.0,0.9,-0.2,0.0,-1.0,3.6
Cc1cc(C)nc(NC(=S)Nc2cccc(Cl)c2Cl)c1,-2.1,6.2,4.3,-0.1,-0.3,1.9
SMILES,DENV2 CPE rescue,Statin myotox sup,E-sel inducer,FGF22 binding,XiGFP reactiv,PglD inh
C[C@@H]1CN([C@H](C)CO)C(=O)c2cccc(NC(=O)C3CCOCC3)c2O[C@@H]1CN(C)S(=O)(=O)c1ccc(F)cc1,-5.9,4.1,-0.1,0.1,-0.2,-2.5
O=C(Cn1ccc2ccccc2c1=O)NCCC(=O)N1CCN(C(=O)c2ccco2)CC1,.,78.0*,.,.,.,-0.9
C[C@@H]1CN([C@@H](C)CO)C(=O)c2cc(NS(=O)(=O)c3cccs3)ccc2O[C@@H](C)CCCCO[C@H]1CN(C)C(=O)Nc1ccc(F)cc1,-5.3,.,0.0,-0.3,-0.8,-0.8
CO[C@@H]1CN(C)C(=O)c2cc(NC(=O)NC(C)C)ccc2OC[C@@H](C)N(CCC(F)(F)F)C[C@H]1C,.,-4.8,-0.2,.,0.1,10.4
CO[C@H]1CN(C)C(=O)c2ccc(NC(=O)c3cccc(F)c3)cc2OC[C@@H](C)N(CC2CC2)C[C@H]1C,1.8,-7.3,0.1,-0.1,-0.5,2.1
Cc1ccc(S(=O)(=O)N(C)C[C@@H]2OCCCC[C@H](C)Oc3ccc(NC(=O)Nc4ccc(C(F)(F)F)cc4)cc3C(=O)N([C@@H](C)CO)C[C@H]2C)cc1,23.4*,.,.,0.1,0.3,0.0
CCCOC(=O)c1ccc(O)cc1,26.4*,-5.5,.,0.1,.,3.8
COC(=O)C[C@H]1c2cc(C(F)(F)F)ccc2S(=O)(=O)N1Cc1ccc(OC)cc1,20.2*,4.9,-0.3,-0.8,0.2,-0.9
COc1ccccc1NS(=O)(=O)c1cccc(NC(=O)c2ccc3ccccc3n2)c1,5.1,110.5*,.,0.3,0.0,1.6
COc1ccc(NC(=O)Cn2ccc(C(F)(F)F)n2)cc1S(=O)(=O)N1CCOCC1,-4.4,100.8*,.,-0.2,0.3,0.3
COc1ccccc1-c1noc2c1C(=O)N(Cc1cn(Cc3ccccc3)nn1)CC2,55.8*,4.3,-0.1,0.3,0.2,-0.1
CO[C@H]1CN(C)C(=O)c2ccc(NC(=O)c3cc(C)on3)cc2OC[C@@H](C)N(C)C[C@@H]1C,20.9*,3.1,-0.1,-0.1,0.4,2.1
C[C@H]1CN(C)C(=O)c2cccc(N(S(C)(=O)=O)S(C)(=O)=O)c2O[C@H]1CN(C)C(=O)OC(C)(C)C,.,.,.,.,0.2,.

# Compound activity (PubChem BioAssay)
